# ChEMBL document CHEMBL4834396, “Molecular Recognition and Imaging of Human Telomeric G-Quadruplex DNA in Live Cells: A Systematic Advancement of Thiazole Orange Scaffold To Enhance Binding Specificity and Inhibition of Gene Expression” (J Med Chem, 2021)
# The source made the active and inactive calls. The rule behind the calls is not given here.
# Columns and labels:
# Quadruplex DNA [1] = assay: Stabilization of telomeric Htg24 G-quadruplex DNA (unknown origin) assessed as inhibition of DNA amplification at 20 uM by PCR analysis; type: nucleic-acid assay
# How it was run: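 Taq polymerase stop assay: Htg24 or its non-G4 mutant template (5 μM) with 2 μM of each oligomer, […] and ligand at 0–20 μM. Cycling was 94 °C for 5 min, then 30 cycles of 94/56/72 °C at 30 s each. Products were resolved on 15% PAGE and stained with SYBR Gold.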
# rRNA = assay: Binding affinity to rRNA (unknown origin) assessed as equilibrium binding constant at 5 uM at 25 degreeC […]; type: nucleic-acid assay
# How it was run: (§1)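 Fluorescence titration: ligand 5 μM in 10 mM Tris-HCl pH 7.4 with 60 mM KCl, nucleic acid added until saturation, 25 °C. Keq from nonlinear fit of F/F0 to an independent-site model.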
# Quadruplex DNA [2] = assay: Binding affinity to c-myc promoter G-quadruplex DNA Pu22 (unknown origin) assessed as equilibrium binding constant at 5 uM at 25 degreeC by […]; type: nucleic-acid assay; how it was run: as §1
# Quadruplex DNA [3] = assay: Binding affinity to telomeric Htg24 G-quadruplex DNA (unknown origin) assessed as compound-DNA complex stoichiometry ratio of 1:1 by Job's plot analysis; type: nucleic-acid assay
# DNA = assay: Binding affinity to ds26 DNA (unknown origin) assessed as dissociation constant by isothermal titration calorimetric analysis; type: nucleic-acid assay
# How it was run: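 ITC at 25 °C: DNA preannealed at 95 °C for 5 min, cooled and held at 4 °C overnight, in 25 mM KH2PO4, 60 mM KCl, pH 7.4, 0.5% DMSO. DNA 10 μM in cell, ligand 500 μM in syringe; 19 injections of 4 s, 150 s apart, 750 rpm stirring; blank heat subtracted before model fitting.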
# Quadruplex DNA [4] = assay: Binding affinity to telomeric Htg24 G-quadruplex DNA (unknown origin) assessed as decrease in peak intensity at guanine base G15 at 5 uM under pH condition 7.4 by spectrophotometric titration analysis; type: nucleic-acid assay
# [5] = Drug uptake in nucleolus of human U87 cells assessed as imaging of G-quadruplex at 5 uM for 30 mins followed by co-staining with DAPI and measured after 10 mins by confocal laser fluorescence microscopic analysis; type: ADME, subcellular; settings: u-87mg atcc, 40 min
# How it was run: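 Live U87 cells were co-stained with ligand (5 μM, 30 min) and DAPI (1 μM, 10 min). Confocal imaging used excitation at 402 nm for DAPI and 488 or 571 nm for the ligand.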
# Quadruplex DNA [6] = assay: Binding affinity to G4 quadruplex DNA in human U87 cells assessed as decrease in fluorescence intensity at 5 uM in presence of 5 to 20 uM BRACO19 by DAPI staining based confocal laser microscopic analysis; type: cell-based
# How it was run: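 Live U87 cells stained with ligand (5 μM) plus DAPI, with BRACO19 added at 0, 5, 10, 15 or 20 μM. Confocal imaging with excitation at 488 or 571 nm for the ligand and 402 nm for DAPI; nuclear spot fluorescence intensity scored.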
# HeLa = assay: Antiproliferative activity against human HeLa cells assessed as reduction in cell viability […] by MTT assay; type: functional, cell-based
# [7] = system: Quadruplex DNA [UNDEFINED MUTATION]; assay: Effect on confirmation of telomeric Htg24 G-quadruplex DNA T12G mutant (unknown origin) assessed as hybrid topology at 5 uM at pH 7.4 by circular dichroism analysis; type: nucleic-acid assay; settings: Homo sapiens
# How it was run: (§2)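 CD spectra recorded on G4-DNA and ligand, each at 5 μM, in 10 mM Tris-HCl, pH 7.4, with 60 mM KCl. Scan range 220–340 nm in a 1 mm quartz cuvette, 1 nm bandwidth and step, 0.5 s/point. Each spectrum is the average of three scans.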
# [8] = system: Quadruplex DNA [UNDEFINED MUTATION]; assay: Effect on confirmation of telomeric Htg24 G-quadruplex DNA G16A mutant (unknown origin) assessed as parallel topology at 5 uM at pH 7.4 by circular dichroism analysis; type: nucleic-acid assay; settings: Homo sapiens; how it was run: as §2
# [9] = system: Quadruplex DNA [UNDEFINED MUTATION]; assay: Effect on confirmation of telomeric Htg24 G-quadruplex DNA G16C mutant (unknown origin) assessed as parallel topology at 5 uM at pH 7.4 by circular dichroism analysis; type: nucleic-acid assay; settings: Homo sapiens; how it was run: as §2
# [10] = system: Quadruplex DNA [UNDEFINED MUTATION]; assay: Effect on confirmation of telomeric Htg24 G-quadruplex DNA G16T mutant (unknown origin) assessed as parallel topology at 5 uM at pH 7.4 by circular dichroism analysis; type: nucleic-acid assay; settings: Homo sapiens; how it was run: as §2
# [11] = system: Quadruplex DNA [UNDEFINED MUTATION]; assay: Effect on confirmation of telomeric Htg24 G-quadruplex DNA T18G mutant (unknown origin) assessed as hybrid topology at 5 uM at pH 7.4 by circular dichroism analysis; type: nucleic-acid assay; settings: Homo sapiens; how it was run: as §2
# [12] = system: Quadruplex DNA [UNDEFINED MUTATION]; assay: Effect on confirmation of telomeric Htg24 G-quadruplex DNA G22T mutant (unknown origin) assessed as hybrid topology at 5 uM at pH 7.4 by circular dichroism analysis; type: nucleic-acid assay; settings: Homo sapiens; how it was run: as §2
# [13] = system: Quadruplex DNA [UNDEFINED MUTATION]; assay: Binding affinity to telomeric Htg24 G-quadruplex DNA G3T mutant (unknown origin) assessed as negative fluorescence signal at 5 uM under pH condition 7.4 by fluorescence titration analysis; type: nucleic-acid assay; settings: Homo sapiens
# How it was run: (§3)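 Ligand held at 5 μM and mixed with each Htg24 point mutant in Tris-HCl buffer containing 60 mM KCl, pH 7.4. Fluorescence was read, and the signal change was computed as (F mutant − F wild type)/F wild type.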
# [14] = system: Quadruplex DNA [UNDEFINED MUTATION]; assay: Binding affinity to telomeric Htg24 G-quadruplex DNA A14G mutant (unknown origin) assessed as negative fluorescence signal at 5 uM under pH condition 7.4 by fluorescence titration analysis; type: nucleic-acid assay; settings: Homo sapiens
# How it was run: (§4)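 Ligand 5 μM mixed with wild-type or point-mutant Htg24 in Tris-HCl buffer with 60 mM KCl; signal change calculated as (F mutant − F wild type)/F wild type.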
# [15] = system: Quadruplex DNA [UNDEFINED MUTATION]; assay: Binding affinity to telomeric Htg24 G-quadruplex DNA G16A mutant (unknown origin) assessed as negative fluorescence signal at 5 uM under pH condition 7.4 by fluorescence titration analysis; type: nucleic-acid assay; settings: Homo sapiens; how it was run: as §4
# [16] = system: Quadruplex DNA [UNDEFINED MUTATION]; assay: Binding affinity to telomeric Htg24 G-quadruplex DNA G16T mutant (unknown origin) assessed as negative fluorescence signal at 5 uM under pH condition 7.4 by fluorescence titration analysis; type: nucleic-acid assay; settings: Homo sapiens; how it was run: as §4
# [17] = system: Quadruplex DNA [UNDEFINED MUTATION]; assay: Binding affinity to telomeric Htg24 G-quadruplex DNA G17C mutant (unknown origin) assessed as negative fluorescence signal at 5 uM under pH condition 7.4 by fluorescence titration analysis; type: nucleic-acid assay; settings: Homo sapiens; how it was run: as §4
# [18] = system: Quadruplex DNA [UNDEFINED MUTATION]; assay: Binding affinity to telomeric Htg24 G-quadruplex DNA T18G mutant (unknown origin) assessed as negative fluorescence signal at 5 uM under pH condition 7.4 by fluorescence titration analysis; type: nucleic-acid assay; settings: Homo sapiens; how it was run: as §3
# [19] = system: Quadruplex DNA [UNDEFINED MUTATION]; assay: Binding affinity to telomeric Htg24 G-quadruplex DNA G15A mutant (unknown origin) assessed as fluorescence signal at 5 uM under pH condition 7.4 by fluorescence titration analysis; type: nucleic-acid assay; settings: Homo sapiens
# [20] = system: Quadruplex DNA [UNDEFINED MUTATION]; assay: Binding affinity to telomeric Htg24 G-quadruplex DNA G15C mutant (unknown origin) assessed as fluorescence signal at 5 uM under pH condition 7.4 by fluorescence titration analysis; type: nucleic-acid assay; settings: Homo sapiens
# [21] = Water solubility of compound at 25 degreeC; type: physicochemical
# How it was run: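 Solubility in water measured at 25 °C.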
# Quadruplex DNA [22] = assay: Binding affinity to telomeric Htg24 G-quadruplex DNA (unknown origin) assessed as stroke shift under at 480 to 483 nm at pH 7.4 by spectrophotometric method
structure (smiles),measurement,setting,value
CN(C)c1ccc(/C=C/c2cc(/C=C3\Sc4ccccc4N3CCCN3CCOCC3)c3ccccc3[n+]2C)cc1.[I-],Activity,Quadruplex DNA [1],Active
same,Kb,rRNA,620000 M⁻¹
same,Kb,Quadruplex DNA [2],309000 M⁻¹
same,Activity,Quadruplex DNA [3],Active
same,Kd,DNA,2.97 µM
same,Activity,Quadruplex DNA [4],Active
same,Drug uptake,[5],Active
same,Activity,Quadruplex DNA [6],Active
same,IC50,HeLa,16.3 µM
same,Activity,[7],Active
same,Activity,[8],Active
same,Activity,[9],Active
same,Activity,[10],Active
same,Activity,[11],Active
same,Activity,[12],Active
same,Activity,[13],Active
same,Activity,[14],Active
same,Activity,[15],Active
same,Activity,[16],Active
same,Activity,[17],Active
same,Activity,[18],Active
same,Activity,[19],inactive
same,Activity,[20],inactive
same,solubility,[21],122 µM
same,Activity,Quadruplex DNA [22],162 nm
